# Test results from ChEMBL document CHEMBL4145466, “Design, synthesis, and biological evaluation of novel combretastatin A-4 thio derivatives as microtubule targeting agents” (Eur J Med Chem, 2018).
# Activity calls are given as the source filed them. No cut-off for these calls is given here.
# What was measured:
# HeLa [1] = assay: Potency index, ratio of CA-4 IC50 to compound IC50 for cytotoxicity against human HeLa cells; format: functional
# A-431 [2] = assay: Induction of apoptosis in human A431 cells assessed as increase in histone-associated DNA fragments in mononucleosomes at 0.1 uM after 24 hrs by ELISA; format: functional, cell-based
# Procedure, shortened: (§1)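 Cells (2 × 10^4) were incubated for 24 h at 0.1, 0.5 or 1 µM, lysed and centrifuged. Supernatants went onto a streptavidin plate with anti-histone-biotin and anti-DNA-peroxidase for 2 h, followed by ABTS for 30 min and a reading at 405 nm. Nucleosome content was expressed as an enrichment factor, as mean ± SD of three experiments.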
# HaCaT [3] = assay: Induction of apoptosis in human HaCaT cells assessed as increase in histone-associated DNA fragments in mononucleosomes at 0.1 uM after 24 hrs by ELISA; format: cell-based
# Procedure, shortened: (§2)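 HaCaT cells (2 × 10^4), grown in DMEM with 10% FBS, penicillin/streptomycin and 2 mM L-glutamine, exposed to compound (DMSO stock) for 24 h. Cells lysed, supernatant taken after centrifugation and incubated 2 h on a streptavidin-coated plate with anti-histone-biotin and anti-DNA-peroxidase. ABTS added for 30 min, A405 read. Output is enrichment factor vs control, mean ± SD of three independent experiments.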
# MCF7 [4] = assay: Induction of apoptosis in human MCF7 cells assessed as increase in histone-associated DNA fragments in mononucleosomes at 0.1 uM after 24 hrs by ELISA; format: functional, cell-based; procedure, shortened: as §1
# MDA-MB-231 [5] = assay: Induction of apoptosis in human MDA-MB-231 cells assessed as increase in histone-associated DNA fragments in mononucleosomes at 0.1 uM after 24 hrs by ELISA; format: functional, cell-based; procedure, shortened: as §1
# SK-OV-3 [6] = assay: Induction of apoptosis in human SKOV3 cells assessed as increase in histone-associated DNA fragments in mononucleosomes at 0.1 uM after 24 hrs by ELISA; format: functional, cell-based; procedure, shortened: as §1
# HaCaT [7] = assay: Induction of apoptosis in human HaCaT cells assessed as increase in histone-associated DNA fragments in oligonucleosomes at 0.1 uM after 24 hrs by ELISA; format: cell-based; procedure, shortened: as §2
# HeLa [8] = assay: Induction of apoptosis in human HeLa cells assessed as increase in histone-associated DNA fragments in oligonucleosomes at 0.1 uM after 24 hrs by ELISA; format: functional, cell-based; procedure, shortened: as §1
# MCF7 [9] = assay: Induction of apoptosis in human MCF7 cells assessed as increase in histone-associated DNA fragments in oligonucleosomes at 0.1 uM after 24 hrs by ELISA; format: functional, cell-based; procedure, shortened: as §1
# SK-OV-3 [10] = assay: Induction of apoptosis in human SKOV3 cells assessed as increase in histone-associated DNA fragments in oligonucleosomes at 0.1 uM after 24 hrs by ELISA; format: functional, cell-based; procedure, shortened: as §1
# HeLa [11] = assay: Cell cycle arrest in human HeLa cells assessed as accumulation of cells at G2/M phase at 0.1 to 1 uM after 24 hrs by propidium iodide staining-based FACS analysis; format: functional
# Procedure, shortened: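 Cells were seeded at 5 × 10^5 per well in DMEM with 10% FBS and left overnight, then exposed to 0.1, 0.5 or 1 µM for 24 h. DMSO served as the negative control and 50 nM camptothecin as the positive control. Cells were trypsinized, fixed in 70% ethanol for 30 min at 4 °C, stained with 50 µg/mL PI plus 100 µg/mL RNase A for 30 min in the dark, and analysed by flow cytometry. Results are mean ± SD of three experiments, compared by ANOVA with Dunnett's test.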
# Tubulin (Homo sapiens) [12] = molecular target: T1, Tubulin (Homo sapiens) (UniProt P68371+Q9H4B7+P0DPH7+P68366+Q13509+Q71U36+P04350+Q3ZCM7+P07437+P68363+Q9BQE3+Q6PEY2+Q13885+Q9BVA1+Q9BUF5); assay: Inhibition of tubulin polymerization in human MDA-MB-231 cells assessed as chromatin condensation at 1 uM after 24 hrs by Hoechst 33258 staining-based fluorescence microscopic analysis; format: cell-based
# Procedure, shortened: (§3)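 Cells seeded at 12.5 × 10^4 per well and exposed to 1 µM compound for 24 h. Nuclei were stained with Hoechst 33258 (10 µg/mL, 30 min, 37 °C), then fixed in 4% formaldehyde/PBS (15 min, RT). Cells were permeabilized with 1% Triton X-100, blocked with 2% BSA/PBS for 1 h, and incubated with anti-α-tubulin-FITC (1:50) overnight at 4 °C. Imaged by fluorescence microscopy.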
# Tubulin (Homo sapiens) [13] = molecular target: T1, Tubulin (Homo sapiens); assay: Inhibition of tubulin polymerization in human HeLa cells assessed as chromatin condensation at 1 uM after 24 hrs by Hoechst 33258 staining-based fluorescence microscopic analysis; format: cell-based; procedure, shortened: as §3
# Tubulin (Homo sapiens) [14] = molecular target: T1, Tubulin (Homo sapiens); assay: Inhibition of tubulin polymerization in human SKOV3 cells assessed as chromatin condensation at 1 uM after 24 hrs by Hoechst 33258 staining-based fluorescence microscopic analysis; format: cell-based; procedure, shortened: as §3
# A-431 [15] = assay: Induction of apoptosis in human A431 cells assessed as increase in histone-associated DNA fragments in mononucleosomes after 24 hrs by ELISA; format: functional, cell-based; procedure, shortened: as §1
# HaCaT [16] = assay: Induction of apoptosis in human HaCaT cells assessed as increase in histone-associated DNA fragments in mononucleosomes after 24 hrs by ELISA; format: cell-based; procedure, shortened: as §1
# MDA-MB-231 [17] = assay: Induction of apoptosis in human MDA-MB-231 cells assessed as increase in histone-associated DNA fragments in mononucleosomes after 24 hrs by ELISA; format: functional, cell-based; procedure, shortened: as §1
# SK-OV-3 [18] = assay: Induction of apoptosis in human SKOV3 cells assessed as increase in histone-associated DNA fragments in mononucleosomes after 24 hrs by ELISA; format: functional, cell-based; procedure, shortened: as §1
# A-431 [19] = assay: Induction of apoptosis in human A431 cells assessed as increase in histone-associated DNA fragments in oligonucleosomes after 24 hrs by ELISA; format: functional, cell-based; procedure, shortened: as §1
# HaCaT [20] = assay: Induction of apoptosis in human HaCaT cells assessed as increase in histone-associated DNA fragments in oligonucleosomes after 24 hrs by ELISA; format: cell-based; procedure, shortened: as §1
# HeLa [21] = assay: Induction of apoptosis in human HeLa cells assessed as increase in histone-associated DNA fragments in oligonucleosomes after 24 hrs by ELISA; format: functional, cell-based; procedure, shortened: as §1
# MCF7 [22] = assay: Induction of apoptosis in human MCF7 cells assessed as increase in histone-associated DNA fragments in oligonucleosomes after 24 hrs by ELISA; format: functional, cell-based; procedure, shortened: as §1
# MDA-MB-231 [23] = assay: Induction of apoptosis in human MDA-MB-231 cells assessed as increase in histone-associated DNA fragments in oligonucleosomes after 24 hrs by ELISA; format: functional, cell-based; procedure, shortened: as §1
structure (smiles),measurement,setting,value
COc1ccc(-c2ocnc2-c2cc(OC)c(SC)c(OC)c2)cc1O,Ratio IC50,HeLa [1],10
same,Activity,A-431 [2],Active
same,Activity,HaCaT [3],Toxic
same,Activity,MCF7 [4],Active
same,Activity,MDA-MB-231 [5],Active
same,Activity,SK-OV-3 [6],Active
same,Activity,HaCaT [7],Toxic
same,Activity,HeLa [8],Active
same,Activity,MCF7 [9],Active
same,Activity,SK-OV-3 [10],Active
COc1ccc(-c2ocnc2-c2cc(Br)c(OC)c(OC)c2)cc1SC,Activity,HeLa [11],Dose-dependent effect
same,inhibition,Tubulin (Homo sapiens) [12],Active
same,inhibition,Tubulin (Homo sapiens) [13],Active
same,inhibition,Tubulin (Homo sapiens) [14],Active
same,Activity,A-431 [15],Dose-dependent effect
same,Activity,HaCaT [16],Dose-dependent effect
same,Activity,MDA-MB-231 [17],Dose-dependent effect
same,Activity,SK-OV-3 [18],Dose-dependent effect
same,Activity,A-431 [19],Dose-dependent effect
same,Activity,HaCaT [20],Dose-dependent effect
same,Activity,HeLa [21],Dose-dependent effect
same,Activity,MCF7 [22],Dose-dependent effect
same,Activity,MDA-MB-231 [23],Dose-dependent effect
